Consider twelve compounds from ChEMBL document CHEMBL1156681, “Synthesis, anti-bacterial, anti-asthmatic and anti-diabetic activities of novel N-substituted-2-(4-phenylethynyl-phenyl)-1H-benzimidazoles and N-substituted 2[4-(4,4-dimethyl-thiochroman-6-yl-ethynyl)-phenyl)-1H-benzimidazoles” (2008).

≈ marks a conversion by molar mass, not a printed value. Calls of active or inactive are those of the source. The rule behind the calls is not given here.

The subject of assay [1] is Staphylococcus aureus. In words: Antibacterial activity against Staphylococcus aureus at 500 ug/ml after 48 hrs by tube dilution method. The class given is functional, organism-based. The essentials: (§1)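 Compounds dissolved in DMSO and tested by tube dilution at […]. Tubes were incubated at 37 °C for 48 h. Growth was scored against the DMSO control as poor, medium or confluent (no inhibition). MIC was taken from the dilution series. Cephalexin served as the reference antibacterial and DMSO as the solvent control.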

Assay [2] concerns Staphylococcus aureus. In words: Antibacterial activity against Staphylococcus aureus at 0.1 ug/ml after 48 hrs by tube dilution method. The class given is functional, organism-based. The procedure, abridged: as §1
The test system of assay [3] is Staphylococcus aureus. The experiment in a line: Antibacterial activity against Staphylococcus aureus after 48 hrs by tube dilution method. The class given is functional. The procedure, abridged: as §1
The test system of assay [4] is Salmonella typhimurium. The experiment in a line: Antibacterial activity against Salmonella Typhimurium at 1 ug/ml after 48 hrs by tube dilution method. The class given is functional, organism-based. As to conditions: Salmonella enterica subsp. enterica serovar Typhimurium. The procedure, abridged: as §1
Assay [5] relates to Staphylococcus aureus. In words: Antibacterial activity against Staphylococcus aureus at 1 ug/ml after 48 hrs by tube dilution method. The class given is functional, organism-based. The essentials:
as §1

Assay [6] concerns Salmonella typhimurium. In words: Antibacterial activity against Salmonella Typhimurium at 500 ug/ml after 48 hrs by tube dilution method. The class given is functional, organism-based. As to conditions: Salmonella enterica subsp. enterica serovar Typhimurium. The procedure, abridged: as §1
Assay [7] relates to Salmonella typhimurium. In words: Antibacterial activity against Salmonella Typhimurium after 48 hrs by tube dilution method. The class given is functional, Salmonella enterica subsp. enterica serovar Typhimurium. As to conditions: Salmonella enterica. The procedure, abridged:
as §1

The target in assay [8] is Phosphodiesterase 4 (Homo sapiens) (UniProt P27815+Q08499+Q07343+Q08493). The experiment in a line: Inhibition of human PDE4 at 1 uM after 20 mins. The class given is protein assay.
In assay [9] the test system is Staphylococcus aureus. In words: Antibacterial activity against Staphylococcus aureus at 10 ug/ml after 48 hrs by tube dilution method. The class given is functional, organism-based. The essentials:
as §1

Assay [10] deals with Salmonella typhimurium. The experiment in a line: Antibacterial activity against Salmonella Typhimurium at 0.1 ug/ml after 48 hrs by tube dilution method. The class given is functional, organism-based. As to conditions: Salmonella enterica subsp. enterica serovar Typhimurium. The procedure, abridged:
as §1

Assay [11] deals with T1, Tyrosine-protein phosphatase non-receptor type 1 (Homo sapiens) (UniProt P18031).
T1 sequence (whole entry): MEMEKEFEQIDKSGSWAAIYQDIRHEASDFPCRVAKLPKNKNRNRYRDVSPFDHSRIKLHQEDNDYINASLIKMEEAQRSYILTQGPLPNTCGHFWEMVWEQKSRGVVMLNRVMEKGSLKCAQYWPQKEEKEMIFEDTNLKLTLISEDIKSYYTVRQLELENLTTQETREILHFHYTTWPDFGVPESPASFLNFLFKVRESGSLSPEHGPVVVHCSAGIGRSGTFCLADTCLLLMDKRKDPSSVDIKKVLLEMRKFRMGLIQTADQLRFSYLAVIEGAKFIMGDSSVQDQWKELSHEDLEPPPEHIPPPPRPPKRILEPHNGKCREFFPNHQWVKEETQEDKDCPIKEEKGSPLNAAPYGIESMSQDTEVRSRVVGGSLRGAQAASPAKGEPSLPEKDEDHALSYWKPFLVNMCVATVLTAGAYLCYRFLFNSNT
The experiment in a line: Inhibition of human recombinant PTP1B at 30 uM after 30 mins relative to control. The essentials: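 In-house human recombinant PTP-1B (~35 ng) was assayed with p-nitrophenyl phosphate in 25 mM Hepes, 3 mM DTT and 1 mM EDTA, pH 7.4, with DMSO at ≤1%. Absorbance at 405 nm was monitored continuously at 30 °C for 30 min, then NaOH was added and 405 nm read again. Activity was expressed as % of control, and % inhibition as 100 minus activity.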

Assay [12] relates to Salmonella typhimurium. The experiment in a line: Antibacterial activity against Salmonella Typhimurium at 10 ug/ml after 48 hrs by tube dilution method. The conditions noted are these: Salmonella enterica subsp. enterica serovar Typhimurium. The class given is functional, organism-based. The procedure, abridged:
as §1

The target of assay [13] is Dipeptidyl peptidase 4 (Homo sapiens) (UniProt P27487). The experiment in a line: Inhibition of human recombinant DPP4 at 0.3 uM after 30 mins relative to control. The procedure, abridged:
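Recombinant human DPP-IV (10 ng) was run in 25 mM Tris pH 7.4, 140 mM NaCl, 10 mM KCl and 1% BSA with Gly-Pro-AMC substrate. Compounds in DMSO were added, and AMC release was followed kinetically at 30 °C for 30 min (ex 380 / em 460 nm). Percent inhibition was calculated against the solvent-only control.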

In assay [14] the test system is Staphylococcus aureus. In words: Antibacterial activity against Staphylococcus aureus at 200 ug/ml after 48 hrs by tube dilution method. The class given is functional, organism-based. The essentials:
as §1

The test system of assay [15] is Salmonella typhimurium. In words: Antibacterial activity against Salmonella Typhimurium at 200 ug/ml after 48 hrs by tube dilution method. The class given is functional, organism-based. As to conditions: Salmonella enterica subsp. enterica serovar Typhimurium. The procedure, abridged: as §1

Chain of Dipeptidyl peptidase 4 (Homo sapiens) (P27487 whole entry, looked up): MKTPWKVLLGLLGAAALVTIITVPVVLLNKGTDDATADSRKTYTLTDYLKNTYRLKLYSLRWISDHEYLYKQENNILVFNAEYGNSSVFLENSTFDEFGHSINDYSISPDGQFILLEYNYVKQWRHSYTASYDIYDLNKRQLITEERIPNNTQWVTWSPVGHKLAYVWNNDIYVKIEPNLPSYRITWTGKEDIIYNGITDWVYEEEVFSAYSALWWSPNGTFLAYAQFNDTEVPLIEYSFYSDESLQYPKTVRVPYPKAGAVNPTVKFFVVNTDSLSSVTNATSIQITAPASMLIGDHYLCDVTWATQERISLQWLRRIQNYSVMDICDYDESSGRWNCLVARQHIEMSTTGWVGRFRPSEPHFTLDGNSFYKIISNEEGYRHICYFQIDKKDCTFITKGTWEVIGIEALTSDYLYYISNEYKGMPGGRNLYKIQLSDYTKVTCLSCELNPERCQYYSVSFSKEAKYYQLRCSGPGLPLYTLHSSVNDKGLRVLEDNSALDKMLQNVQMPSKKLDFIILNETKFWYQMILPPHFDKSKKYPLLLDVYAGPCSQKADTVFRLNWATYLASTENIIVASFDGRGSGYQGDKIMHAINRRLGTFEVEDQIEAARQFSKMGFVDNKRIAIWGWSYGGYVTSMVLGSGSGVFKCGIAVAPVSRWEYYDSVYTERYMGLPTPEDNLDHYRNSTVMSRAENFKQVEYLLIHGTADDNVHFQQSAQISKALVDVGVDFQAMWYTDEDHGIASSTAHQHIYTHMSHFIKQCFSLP

For the compound `CCCn1c(-c2ccc(C#Cc3ccc4c(c3)C(C)(C)CCS4)cc2)nc2ccccc21`, the outcome with Staphylococcus aureus [1] and in the assay on Salmonella typhimurium [6] was Active. The outcome with Staphylococcus aureus [2], in the assay on Salmonella typhimurium [4], with Staphylococcus aureus [5], in the assay with Staphylococcus aureus [9], in the assay with Salmonella typhimurium [10] and in the assay on Salmonella typhimurium [12] was inactive. Besides, the MIC with Staphylococcus aureus [3] and with Salmonella typhimurium [7] was 500 µg/mL (≈ 1150 µM) in each case. For the same compound, the inhibition (usually the drop in the measured response relative to a control, in per cent) stood at 17.3% in assay [8], 7.38% in [11] and 0% in assay [13].
For the compound `CCOC(=O)n1c(-c2ccc(C#Cc3ccc4c(c3)C(C)(C)CCS4)cc2)nc2ccccc21`, the result in the assay on Staphylococcus aureus [1] and with Salmonella typhimurium [6] was Active. Further, the outcome in the assay with Staphylococcus aureus [2], with Salmonella typhimurium [4], in the assay with Staphylococcus aureus [5], in the assay on Staphylococcus aureus [9], with Salmonella typhimurium [10] and in the assay with Salmonella typhimurium [12] was inactive. In addition, the minimum inhibitory concentration (MIC) against Staphylococcus aureus [3] and against Salmonella typhimurium [7] was 500 µg/mL (≈ 1070 µM) in each case. The inhibition in [8] worked out at 16.9%; in [11], 0%; in assay [13], 7%.
For the compound `CC1(C)CCSc2ccc(C#Cc3ccc(-c4nc5ccccc5[nH]4)cc3)cc21`, the outcome with Staphylococcus aureus [1], in the assay on Salmonella typhimurium [6], in the assay with Staphylococcus aureus [14] and in the assay on Salmonella typhimurium [15] was Active. For the same compound, the outcome with Staphylococcus aureus [2], in the assay with Salmonella typhimurium [4], in the assay with Staphylococcus aureus [5] and with Salmonella typhimurium [10] was inactive. For the same compound, the MIC in the assay on Staphylococcus aureus [3] and with Salmonella typhimurium [7] was 200 µg/mL (≈ 507 µM) in each case. Also, the inhibition was 0% in assay [8], 2.42% in assay [11] and 0% in [13].
Regarding `COC(=O)n1c(-c2ccc(C#Cc3ccc4c(c3)C(C)(C)CCS4)cc2)nc2ccccc21`, the result with Staphylococcus aureus [1], with Salmonella typhimurium [6], in the assay on Staphylococcus aureus [14] and with Salmonella typhimurium [15] was Active. Also, the result in the assay with Staphylococcus aureus [2], in the assay with Salmonella typhimurium [4], with Staphylococcus aureus [5] and in the assay on Salmonella typhimurium [10] was inactive. The MIC with Staphylococcus aureus [3] and in the assay with Salmonella typhimurium [7] was 200 µg/mL (≈ 442 µM) throughout. The inhibition in assay [8] is 17.9%; in assay [11], 0.97%; in assay [13] it was 5%.
With `CCCCn1c(-c2ccc(C#Cc3ccccc3)cc2)nc2ccccc21`, the result with Staphylococcus aureus [1] and with Salmonella typhimurium [6] was Active. Moreover, the result with Staphylococcus aureus [2], in the assay with Salmonella typhimurium [4], in the assay on Staphylococcus aureus [5] and in the assay on Salmonella typhimurium [10] was inactive. Further, the MIC in the assay with Staphylococcus aureus [3] and in the assay on Salmonella typhimurium [7] was 500 µg/mL (≈ 1430 µM) in each case. In addition, the inhibition in assay [8] worked out at 19.4%; in [11], 0%; in [13], 3%.
In the case of `CCCCn1c(-c2ccc(C#Cc3ccc4c(c3)C(C)(C)CCS4)cc2)nc2ccccc21`, the result with Staphylococcus aureus [1], with Salmonella typhimurium [6], in the assay with Staphylococcus aureus [14] and with Salmonella typhimurium [15] was Active. In addition, the result in the assay with Staphylococcus aureus [2], in the assay on Salmonella typhimurium [4] and with Salmonella typhimurium [10] was inactive. The MIC with Staphylococcus aureus [3] and against Salmonella typhimurium [7] was 200 µg/mL (≈ 444 µM) each time. Moreover, the inhibition turned out to be 19.9% in assay [8], 0.15% in [11] and 5% in [13].
As for `CCCCOC(=O)n1c(-c2ccc(C#Cc3ccc4c(c3)C(C)(C)CCS4)cc2)nc2ccccc21`, the result with Staphylococcus aureus [1] and in the assay with Salmonella typhimurium [6] was Active. The outcome in the assay with Staphylococcus aureus [2], in the assay with Salmonella typhimurium [4], in the assay on Staphylococcus aureus [5] and with Salmonella typhimurium [10] was inactive. The minimum inhibitory concentration (MIC) against Staphylococcus aureus [3] and against Salmonella typhimurium [7] was 500 µg/mL (≈ 1010 µM) in each case. For the same compound, the inhibition in assay [8] turned out to be 21%; in assay [11], 1.94%; in [13] it was 0%.
For the compound `CCCn1c(-c2ccc(C#Cc3ccccc3)cc2)nc2ccccc21`, the outcome in the assay with Staphylococcus aureus [1] and with Salmonella typhimurium [6] was Active. Further, the result with Staphylococcus aureus [2], in the assay on Salmonella typhimurium [4], in the assay on Staphylococcus aureus [5], in the assay on Staphylococcus aureus [9] and with Salmonella typhimurium [10] was inactive. For the same compound, the MIC with Staphylococcus aureus [3] and with Salmonella typhimurium [7] was 500 µg/mL (≈ 1490 µM) in each case. For the same compound, the inhibition in [8] amounted to 8.91%; in [11], 0%; in assay [13], 0%.
For `CC1(C)CCSc2ccc(C#Cc3ccc(-c4nc5ccccc5n4S(=O)(=O)C(F)(F)F)cc3)cc21`, the outcome in the assay with Staphylococcus aureus [1], in the assay with Salmonella typhimurium [6] and in the assay with Salmonella typhimurium [15] was Active. Moreover, the outcome in the assay with Staphylococcus aureus [2], in the assay with Salmonella typhimurium [4], in the assay with Staphylococcus aureus [5], in the assay on Staphylococcus aureus [9], in the assay on Salmonella typhimurium [10] and in the assay with Salmonella typhimurium [12] was inactive. Further, the MIC (as a rule, the least concentration at which growth counts as inhibited) stood at 500 µg/mL (≈ 949 µM) in the assay with Staphylococcus aureus [3] and 200 µg/mL (≈ 380 µM) against Salmonella typhimurium [7]. Further, the inhibition in assay [8] was found to be 22.6%; in [11] it was 0.52%; in assay [13], 9%.
For `CCOC(=O)n1c(-c2ccc(C#Cc3ccccc3)cc2)nc2ccccc21`, the outcome with Staphylococcus aureus [1] and in the assay on Salmonella typhimurium [6] was Active. Besides, the outcome in the assay with Staphylococcus aureus [2], in the assay with Salmonella typhimurium [4], in the assay with Staphylococcus aureus [5] and in the assay with Salmonella typhimurium [10] was inactive. Moreover, the MIC against Staphylococcus aureus [3] and against Salmonella typhimurium [7] was 500 µg/mL (≈ 1360 µM) in each case. Moreover, the inhibition in assay [8] is 16.5%; in [11] it was 27.7%; in [13] it was 0%.
With `COC(=O)n1c(-c2ccc(C#Cc3ccccc3)cc2)nc2ccccc21`, the outcome in the assay with Staphylococcus aureus [1] and in the assay with Salmonella typhimurium [6] was Active. The result in the assay with Staphylococcus aureus [2], with Salmonella typhimurium [4], in the assay with Staphylococcus aureus [5], in the assay with Salmonella typhimurium [10] and in the assay with Salmonella typhimurium [12] was inactive. The MIC in the assay on Staphylococcus aureus [3] and in the assay on Salmonella typhimurium [7] was 500 µg/mL (≈ 1420 µM) throughout. Besides, the inhibition in assay [8] turned out to be 18.2%; in assay [11], 29%; in assay [13] it was 0%.
For the compound `Cn1c(-c2ccc(C#Cc3ccccc3)cc2)nc2ccccc21`, the result in the assay on Staphylococcus aureus [1], with Salmonella typhimurium [6] and in the assay with Salmonella typhimurium [15] was Active. For the same compound, the result in the assay with Staphylococcus aureus [2], in the assay with Salmonella typhimurium [4], in the assay with Staphylococcus aureus [5], with Staphylococcus aureus [9], with Salmonella typhimurium [10] and with Salmonella typhimurium [12] was inactive. For the same compound, the MIC against Staphylococcus aureus [3] is 500 µg/mL (≈ 1620 µM); against Salmonella typhimurium [7], 200 µg/mL (≈ 649 µM). Besides, the figures for the inhibition in [8], in assay [11] and in [13] were 22.3%, 8.42% and 9%, respectively.
